Results as given in ChEMBL document CHEMBL1132156, “Synthesis and structure-activity relationships of potential anticancer agents: alkylcarbamates of 3-(9-acridinylamino)-5-hydroxymethylaniline” (J Med Chem, 1999).

Legend:
Mus musculus [1] = assay: […] anticancer activity against B6D2F-1 mice bearing P388 leukemia measured by the average weight change(g) after day 11 at an intravenous dose of 15(mg/kg).; format: functional
Outline: (§1)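 Male B6D2F1 mice (8 weeks old, 20–25 g) were implanted iv on day 0 with P388/0 ascites cells (0.2 mL; ascites:saline 1.10), which grew in the liver. Drug was given iv via the tail vein, Q2Dx5, on days 1, 3, 5, 7 and 9. Groups had 4–5 mice. Day 1 value is mean body weight; later days are weight change.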

Mus musculus [2] = assay: […] anticancer activity against B6D2F-1 mice bearing Sarcoma 180 measured by the average weight change(g) after day 14 at an intraperitoneal dose of 5(mg/kg).
Mus musculus [3] = assay: […] anticancer activity against 5 B6D2F-1 mice bearing P388 leukemia measured by the toxicity death at an intravenous dose of 10(mg/kg)..; format: organism-based; conditions: in vivo
Outline: (§2)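 Male B6D2F1 mice, 8 weeks old, 20–25 g. P388/0 ascites cells (0.2 mL, ascites:saline 1.10) were implanted iv on day 0, and the tumor grew in the liver. Drug was given iv by tail vein on days 1, 3, 5, 7 and 9 (Q2Dx5), with 4–5 mice per group. Survival time was scored as 8 a.m. (0.0), 1 p.m. (0.25) or 5 p.m. (0.5) deaths. %ILS was averaged against untreated controls, and toxic deaths were counted.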

Mus musculus [4] = assay: […] anticancer activity against B6D2F-1 mice bearing P388 leukemia measured by the average weight change(g) after day 7 at an intravenous dose of 15(mg/kg).; format: functional; outline: as §1
Mus musculus [5] = assay: […] anticancer activity against B6D2F-1 mice bearing Sarcoma 180 measured by the average weight change(g) after day 14 at an intraperitoneal dose of 7(mg/kg).; format: functional
Outline: (§3)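 Male B6D2F1 mice (8 weeks old, 20–25 g) were inoculated sc with 3×10^6 Sarcoma 180 cells on day 0. Dosing was ip, QDx5, starting on day 1. Groups were 4 control mice and 2 mice per dose. Average body weight change (g) and treated/control tumor volume were evaluated on days 7, 10 and 14.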

Mus musculus [6] = assay: […] anticancer activity against B6D2F-1 mice bearing Lewis Lung Carcinoma measured by the average weight change(g) after day 14 at an intraperitoneal dose of 6(mg/kg).; format: functional
Outline: (§4)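 Male B6D2F1 mice (8 weeks old, 20–25 g) received 4×10^6 Lewis lung carcinoma cells sc on day -2. Dosing was ip, QDx5, starting on day 1. Groups were 4 control mice and 3 mice per dose. Tumor size and average body-weight change were evaluated on days 7, 10 and 14. Tumor volume is expressed as the treated/control ratio.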

Mus musculus [7] = assay: […] anticancer activity against B6D2F-1 mice bearing Sarcoma 180 measured by the average weight change(g) after day 7 at an intraperitoneal dose of 3(mg/kg).; format: functional; outline: as §3
Mus musculus [8] = assay: […] anticancer activity against 5 B6D2F-1 mice bearing P388 leukemia measured by the toxicity death at an intravenous dose of 15(mg/kg).; format: organism-based; conditions: in vivo; outline: as §2
Mus musculus [9] = assay: […] anticancer activity against B6D2F-1 mice bearing Lewis Lung Carcinoma measured by the average weight change(g) after day 14 at an intraperitoneal dose of 3(mg/kg).; format: functional; outline: as §4
Mus musculus [10] = assay: […] anticancer activity against B6D2F-1 mice bearing Sarcoma 180 measured by the average weight change(g) after day 14 at an intraperitoneal dose of 3(mg/kg).
Mus musculus [11] = assay: […] anticancer activity against B6D2F-1 mice bearing Sarcoma 180 measured by the average weight change(g) after day 7 at an intraperitoneal dose of 5(mg/kg).; format: functional; outline: as §3
Mus musculus [12] = assay: […] anticancer activity against B6D2F-1 mice bearing P388 leukemia measured by the average weight change(g) after day 11 at an intravenous dose of 10(mg/kg).; format: functional; outline: as §1
Mus musculus [13] = assay: […] anticancer activity against B6D2F-1 mice bearing P388 leukemia measured by the increase in lifespan(%) at an intravenous dose of 15(mg/kg).; format: functional; outline: as §2
Mus musculus [14] = assay: […] anticancer activity against B6D2F-1 mice bearing Lewis Lung Carcinoma measured by the Average tumor vol after day 10 at an intraperitoneal dose of 3(mg/kg).; format: functional; outline: as §4
Mus musculus [15] = assay: […] anticancer activity against B6D2F-1 mice bearing P388 leukemia measured by the average survival time(day+/-SD) at an intravenous dose of 10(mg/kg)..; format: functional; outline: as §2
Mus musculus [16] = assay: […] anticancer activity against B6D2F-1 mice bearing Lewis Lung Carcinoma measured by the Average tumor vol after day 7 at an intraperitoneal dose of 3(mg/kg).; format: functional; outline: as §4
Mus musculus [17] = assay: […] anticancer activity against B6D2F-1 mice bearing P388 leukemia measured by the average body weight(g) after day 1 at an intravenous dose of 15(mg/kg).
Mus musculus [18] = assay: […] anticancer activity against B6D2F-1 mice bearing Sarcoma 180 measured by the average weight change(g) after day 10 at an intraperitoneal dose of 3(mg/kg).; format: functional; outline: as §3
HL-60 = assay: In vitro inhibition of human leukemic HL-60 cell growth in culture; format: functional, cell-based
Outline: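 HL-60 cells were seeded at 5×10^4 cells/mL in RPMI 1640 with 10% heat-inactivated FBS, penicillin and streptomycin, at 37 °C in 5% CO2. Cells were exposed for 72 h to six or seven drug concentrations, run in duplicate. Viability was read by XTT-tetrazolium microculture absorbance, and IC50 was derived from median-effect plot analysis.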

Mus musculus [19] = assay: […] anticancer activity against B6D2F-1 mice bearing Lewis Lung Carcinoma measured by the Average tumor vol after day 10 at an intraperitoneal dose of 6(mg/kg).; format: functional; outline: as §4
Mus musculus [20] = assay: […] anticancer activity against B6D2F-1 mice bearing P388 leukemia measured by the average weight change(g) after day 9 at an intravenous dose of 15(mg/kg).; format: functional
Outline: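 Male B6D2F1 mice (8 weeks old, 20–25 g) were implanted iv on day 0 with P388/0 ascites cells (0.2 mL; ascites:saline = 1.10). Tumor grew in the liver. Drug was given iv via the tail vein, Q2Dx5, on days 1, 3, 5, 7 and 9. Body weight was recorded on days 1, 7, 9 and 11 and reported as the average change (g).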

Mus musculus [21] = assay: […] anticancer activity against B6D2F-1 mice bearing Sarcoma 180 measured by the average weight change(g) after day 10 at an intraperitoneal dose of 7(mg/kg).; format: functional; outline: as §3
Mus musculus [22] = assay: […] anticancer activity against B6D2F-1 mice bearing P388 leukemia measured by the Average tumor vol after day 14 at an intravenous dose of 3(mg/kg).; format: functional
Mus musculus [23] = assay: […] anticancer activity against B6D2F-1 mice bearing Lewis Lung Carcinoma measured by the Average tumor vol after day 14 at an intraperitoneal dose of 6(mg/kg).; format: functional; outline: as §4
Mus musculus [24] = assay: […] anticancer activity against B6D2F-1 mice bearing Sarcoma 180 measured by the Average tumor vol after day 7 at an intravenous dose of 3(mg/kg).
Mus musculus [25] = assay: […] anticancer activity against B6D2F-1 mice bearing Lewis Lung Carcinoma measured by the Average tumor vol after day 14 at an intraperitoneal dose of 3(mg/kg).; format: functional; outline: as §4

Q: `CCOC(=O)Nc1cc(CO)cc(Nc2c3ccccc3nc3ccccc23)c1` was tested. Which Average weight change (Mus musculus [1]) did it give?
A: -3.7 g

Q: And the Average weight change (Mus musculus [2])?
A: 1.2 g

Q: What about the Toxicity related death (Mus musculus [3]) of the same compound?
A: 0

Q: What about the Average weight change (Mus musculus [4]) of the same compound?
A: -1.6 g

Q: And the Average weight change (Mus musculus [5])?
A: -0.4 g

Q: And the Average weight change (Mus musculus [6])?
A: -0.5 g

Q: What about the Average weight change (Mus musculus [7]) of the same compound?
A: -2 g

Q: What about the Toxicity related death (Mus musculus [8]) of the same compound?
A: 4

Q: What about the Average weight change (Mus musculus [9]) of the same compound?
A: -0.8 g

Q: And the Average weight change (Mus musculus [10])?
A: -0.8 g

Q: What about the Average weight change (Mus musculus [11]) of the same compound?
A: -2.6 g

Q: And the Average weight change (Mus musculus [12])?
A: -0.1 g

Q: What about the Increase in life-span (Mus musculus [13]) of the same compound?
A: 106%

Q: What about the Average tumor volume (Mus musculus [14]) of the same compound?
A: 0.63

Q: What about the Average survival (Mus musculus [15]) of the same compound?
A: 18.4 days

Q: What about the Average tumor volume (Mus musculus [16]) of the same compound?
A: 0.8

Q: And the Body weight (Mus musculus [17])?
A: 23 g

Q: What about the Average weight change (Mus musculus [18]) of the same compound?
A: -0.7 g

Q: And the IC50 (HL-60)?
A: 4.4 nM

Q: What about the Average tumor volume (Mus musculus [19]) of the same compound?
A: 0.37

Q: What about the Average weight change (Mus musculus [20]) of the same compound?
A: -2 g

Q: What about the Average weight change (Mus musculus [21]) of the same compound?
A: -0.1 g

Q: What about the Average tumor volume (Mus musculus [22]) of the same compound?
A: 0.74

Q: What about the Average tumor volume (Mus musculus [23]) of the same compound?
A: 0.52

Q: What about the Average tumor volume (Mus musculus [24]) of the same compound?
A: 1.24

Q: What about the Average tumor volume (Mus musculus [25]) of the same compound?
A: 0.68
